Reference: ChEMBL document CHEMBL4513216, “Probing the Open Global Health Chemical Diversity Library for Multistage-Active Starting Points for Next-Generation Antimalarials” (ACS Infect Dis, 2020)

Experiment: Toxicity liver stage against HepG2, at 10uM
Format: cell-based
Set-up: test concentration 10 uM, cell line HepG2-A16-CD81EGFP
Settings: human, HepG2-A16-CD81EGFP cells; read-out: INHIBITION
How it was run: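 Uninfected HepG2-A16-CD81EGFP cells, 3 × 10^3 per well, 1536-well, plated on prespotted compound at 10 μM final, parasite-free screening media added to match infected plates; puromycin 10 μM positive, DMSO 0.5% negative; run in parallel with 48 h PbLuc assay at 37 °C, 5% CO2; viability by CellTiter-Glo luminescence, normalized to controls.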

| SMILES | cytotoxicity at 10 µM [%] |
| --- | --- |
| CCCNC(=O)COc1cc(C)c2c(C)nn(-c3ccc(C)cc3)c2n1 | -0.217 |
| O=c1[nH]cc(Nc2ccc(Cl)cc2)c(=O)[nH]1 | 18.4 |
| O=c1ccc(-n2ccnc2)nn1CCNS(=O)(=O)c1ccc(Cl)s1 | -1.36 |
| Cn1nnc2c(N3CC(C(=O)NCc4ccccc4F)C3)ncnc21 | 0.447 |
| CCCc1nnsc1C(=O)NCC(O)c1ccoc1 (centres undefined) | 4.25 |
| CCc1ccc(S(=O)(=O)NCCC(O)c2ccoc2)s1 (centres undefined) | -10.9 |
| CN(C)c1cccc(C(=O)N2CCc3ccc(=O)[nH]c3CC2)c1 | 9.23 |
| CC(C)CC(=O)N1CC[C@@H]2CN(CC(=O)N(C)C)S(=O)(=O)[C@@H]2CC1 | 10 |
| CCN1C(=O)CC(c2cnn(C)c2)C12CCN(C(=O)c1ccoc1)CC2 (centres undefined) | 9.61 |
| CS(=O)(=O)N[C@@H]1COC[C@@H]2CN(Cc3ccoc3)C[C@@H]21 | -4.85 |
| Cc1ccc2c(c1)CCC21CCN(CCO)CC1 | -0.675 |
| CS(=O)(=O)N1CC[C@H]2O[C@@H](C(=O)NCc3ccco3)CC[C@H]21 | 4.23 |
| COc1ncccc1C(=O)N1CC[C@H]2C[C@@H](c3noc(C)n3)O[C@@H]2C1 | 4.76 |
| O=C(NCCc1cc(N2CCOCC2)nc(N2CCCC2)n1)C1CC1 | 6.8 |
| Cc1cn[nH]c1C1CCCN1Cc1ccc(F)c(F)c1 (centres undefined) | 4.14 |
| CN1CCCC1(CCCc1cccnc1)C(=O)NCc1nccn1C (centres undefined) | 0.732 |
| Oc1cc(C2CCCCN2C2CCCC2)nc(-c2cccnc2)n1 (centres undefined) | 11.2 |
| Cc1cccc(CN2CCCC[C@H]3CN(c4ncccn4)C[C@H]32)c1 | 1.18 |
| CN1CCCCC1c1ccc(-n2ccnc2)nc1 (centres undefined) | 5.01 |
| CN1CCC(c2cccc(-c3ccc(C(=O)O)cc3)n2)CC1 | -0.358 |
| COc1ccc(S(=O)(=O)N2C[C@H](OC)[C@]3(CCCO3)C2)cc1 | 1.64 |
| COCC(=O)N1CCC(c2noc3nc(C)cc(C(F)(F)F)c23)CC1 | 2.78 |

| SMILES | cytotoxicity at 10 µM [%] |
| --- | --- |
| Cc1cccc(CS(=O)(=O)CC(O)Cn2cccn2)c1 (centres undefined) | -2.07 |
| Cc1cc(NC(=O)c2ccc(N3CCOCC3)c(F)c2)[nH]n1 | -33.9 |
| CNC(=O)Cn1ccc2ccc(NC(=O)NC(C)C(C)C)cc21 (centres undefined) | 3.36 |
| CCC(O)(CNCc1ncc[nH]1)c1ccc(Br)cc1 (centres undefined) | 3.54 |
| CS(=O)(=O)N1CCCN(CCCSCc2ccccc2)CC1 | -2.35 |
| COc1ccc(C2CCCN2c2nnc(C)s2)c(OC)c1 (centres undefined) | 9.74 |
| CCS(=O)(=O)CC(=O)NC(C)c1ccc(OCCC(C)C)cc1 (centres undefined) | 5.61 |
| COCCOc1ccccc1NC(C)C(=O)NC(=O)NC(C)(C)C (centres undefined) | 1.47 |
| Cc1ccn2ncc(C(=O)N3CCCC(c4cc(C)[nH]n4)C3)c2n1 (centres undefined) | -8.02 |
| Cc1[nH]ccc1C(=O)NCC1CC(=O)N(CCc2ccccc2)C1 (centres undefined) | -1.92 |
| CCN(CC1CCOC1)C(=O)c1ccc(COc2ccccc2C#N)o1 (centres undefined) | 3.34 |
| CN(Cc1nccn1C)S(=O)(=O)N1CCCC1c1ccco1 (centres undefined) | 3.21 |
| COc1ncccc1NC(=O)N1CCC(c2ccc(O)cc2)CC1 | 4.87 |
| O=c1[nH]ncc(NCCOc2cccc(Br)c2)c1Cl | 41.8 |
| C[S+]([O-])c1cccc(NC(=O)N(CCC#N)Cc2ccccn2)c1 (centres undefined) | 10.6 |
| O=C(CCCc1ccccn1)NCC(O)c1c(F)cccc1F (centres undefined) | -7.85 |
| COc1cccc(SCC(=O)N2CCCC(N3CCCC3=O)C2)c1 (centres undefined) | 6.16 |
| CC(C)C(O)CNC(=O)CCCc1ccccn1 (centres undefined) | 0.665 |
| CC(C)CNC(=O)c1ccc(NC(=O)NC2CC2)cc1Cl | 2.56 |
| CCc1ccsc1C(=O)N1CCN(C(=O)c2ccc(C)o2)CC1 | 6.98 |
| O=C(c1cc(-n2cccn2)ccn1)N(CC1CCC1)CC(F)(F)F | 6.4 |
| N#Cc1ccc(NCCCN2C(=O)COc3ccccc32)nc1 | 11 |

| SMILES | cytotoxicity at 10 µM [%] |
| --- | --- |
| Cc1ccc(CCCC(=O)N2CCN(C3CCCN(C)C3)CC2)s1 (centres undefined) | 5.82 |
| CC(=O)c1c(F)cccc1NCC(O)c1ccc(F)c(F)c1 (centres undefined) | 13.3 |
| Cc1cnn(CC(C)Nc2nc(C)cc(N(C)C)n2)c1 (centres undefined) | 7.07 |
| CCc1cnc(CCNC(C)CC(=O)Nc2cccc(C)c2C)s1 (centres undefined) | 6.69 |
| CCOCC1CN(C(=O)c2ccoc2)Cc2cnn(C)c21 (centres undefined) | 0.13 |
| Cc1ccc(CN2C[C@@H](C(=O)Nc3cccnc3)C[C@H]3OCC[C@H]32)o1 | 3.82 |
| CC(C)c1cc(C(=O)N2CC[C@@H](c3ccc4c(c3)OCO4)[C@H](O)C2)[nH]n1 | 3.29 |
| Cn1c(C(N)=O)cc2c1CN(C(=O)C1CCCN(C3CCCC3)C1)CC2 (centres undefined) | -47.1 |
| COc1cc(Cl)cc(CN2CCCC(N3CCOCC3)C2)c1OC (centres undefined) | 0.944 |
| CCN(Cc1nc(C)no1)C(=O)C1CC(=O)N(Cc2cccnc2)C1 (centres undefined) | 4.03 |
| CCc1ccc(CN2CCN(Cc3ncc[nH]3)[C@H]3CS(=O)(=O)C[C@H]32)nc1 | -0.235 |
| CCOC(=O)C1CCCCN1Cc1c[nH]nc1-c1cc2ccccc2o1 (centres undefined) | 4.8 |
| Cc1nc(CNC(=O)c2cc(COc3ccccc3)[nH]n2)n[nH]1 | 8.52 |
| Cc1nc(C)c(C)c(N2C[C@@H](CN3CCCN(C)CC3)[C@@H](CO)C2)n1 | -10.4 |
| Cc1cc(C)n2nc(CC(=O)N3CC[C@H]4NCCC[C@]4(CO)C3)nc2n1 | -0.363 |
| CSc1ccc(CN(CCO)C(=O)CCOc2ccccc2)cc1 | 2.08 |
| O=c1[nH]c(COc2cccc(F)c2)nc2c1CCNC2 | 10.1 |
| CCCc1cncnc1N1CCC2(CCC(=O)N(CCOC)C2)CC1 | 1.86 |
| COCc1cn(CC2CCN(Cc3c(C)[nH]c4ccccc34)CC2)nn1 | -5.36 |
| Cc1ccc2nc(C)cc(C(=O)NC(C)c3nnn[nH]3)c2c1 (centres undefined) | 7.8 |
| Cc1cc(-c2nn3c(C)nnc3s2)n[nH]1 | 6.52 |
| O=C(Nc1cnc2n1CCCC2)C1CCCN1C1CCNCC1 (centres undefined) | 11.6 |

| SMILES | cytotoxicity at 10 µM [%] |
| --- | --- |
| Cc1ccc(C(C)NC(=O)CNCCn2cccn2)cc1C (centres undefined) | -6.63 |
| Cc1cc(CNC(=O)CCc2c(C)nc3cc(O)nn3c2C)no1 | -3.27 |
| COCCN1CCC(NCc2cccc(C)c2)C1 (centres undefined) | 2.76 |
| Cc1nccc(-c2cccc(NCC(=O)N3CCOC(C)C3)c2)n1 (centres undefined) | -0.776 |
| Cn1ccnc1CN1CCCN(C(=O)c2cccc(CC#N)c2)CC1 | -2.13 |
| CC(=O)N1CCCN(C(=O)NCc2ccc(-c3ccn[nH]3)cc2)CC1 | 0.322 |
| NC(=O)NCC1CCCCN1C(=O)c1cc(F)cc(F)c1 (centres undefined) | -8.15 |
| Cc1ccc(-n2nnc(C(=O)NC(C)C)c2C2CC2)cc1 | -3.37 |
| CCc1nnc(CN2CCOC(Cn3cc(C)cn3)C2)o1 (centres undefined) | -6.59 |
| NC(=O)c1ccc(OCC(=O)NS(=O)(=O)c2ccc3c(c2)CCC3)cc1 | -8.89 |
| Cc1ccc(NC2CCN(C(=O)CCn3nc(C)cc3C)CC2)nn1 | -9.66 |
| CCNC(=O)NC(=O)CN1CCC(c2cccc(F)c2)C1 (centres undefined) | -9.45 |
| COC(=O)c1cccc(C(=O)N2CCCC(n3cncn3)C2)c1 (centres undefined) | -6.48 |
| O=C(COCCOc1ccccc1)N1CCCC(n2ccnc2)C1 (centres undefined) | -19.6 |
| Cc1nc(C)n(CC2CCCN(CC3CCCCC3)C2)n1 (centres undefined) | 2.04 |
| O=C(NCCn1nc2ccccn2c1=O)c1cc[nH]n1 | 3.45 |
| Clc1snnc1CN1CCOC(CNc2cccnn2)C1 (centres undefined) | -11 |
| CC(C)(NCC(=O)NCC(F)(F)F)c1ccc2c(c1)OCCO2 | -8.23 |
| CC(Nc1cccc(CN2CCOC2=O)c1)C(=O)NC(N)=O (centres undefined) | -7.44 |
| Cc1cc(C2CCCN2CCCS(=O)(=O)c2ccccc2)no1 (centres undefined) | -8.83 |
| c1cnnc(N2CCCC2CNCc2nc(C3CC3)no2)c1 (centres undefined) | -22.6 |
| O=C(Nc1ccccc1F)N(CCO)Cc1ccsc1 | 2.05 |

| SMILES | cytotoxicity at 10 µM [%] |
| --- | --- |
| O=C(CN1CCC(c2cccc(F)c2)C1)NCC(F)(F)F (centres undefined) | -10.4 |
| Cc1cccc(OCCC(=O)N2CCCN(C(N)=O)CC2)c1C | -6.8 |
| CC(C)OCCCNC(=O)CN1CCC(N2CCN(C)C2=O)CC1 | -6.82 |
| CC(Cn1ccnc1)NC(=O)NCCc1ccc2c(c1)OCCO2 (centres undefined) | -1.35 |
| O=C(Cc1ccc2c(c1)OCCO2)NCCc1nnc2n1CCC2 | -9.78 |
| c1cnc(-c2nc(CN3CCCC(Cn4cncn4)C3)cs2)nc1 (centres undefined) | -7.91 |
| Cc1cc(CN(C)C(=O)NCC(C)N2CCc3ccccc32)no1 (centres undefined) | -5.43 |
| O=S(=O)(C1CC1)N1C[C@H](Oc2ccccn2)[C@H]2OCCC[C@H]21 | -3.7 |
| c1c2c(nn1CC1CC1)C(CNC1CCOCC1)OCC2 (centres undefined) | 7.43 |
| Cc1noc(C)c1CN1C[C@H](OCC(=O)N(C)C)[C@H]2COC[C@H]21 | 7.61 |
| Cc1cnc(N2C[C@@H]3CN(Cc4ccco4)CCC[C@]3(C(=O)O)C2)nc1 | 7.25 |
| Cn1cc(N2CC3(CCN(CC4CC4)C3)CC2=O)cn1 (centres undefined) | 1.84 |
| Cc1cc(N(C)C)nc(C2CCCN2)n1 (centres undefined) | -11.1 |
| CN(C)C(=O)COC[C@@]12CCC[C@@H]1CNC2 | 0.903 |
| O=C1[C@H]2CN(S(=O)(=O)C3CC3)C[C@H]2CN1Cc1cccnc1 | -0.0545 |
| c1cnc(N2C[C@@H]3COC[C@]3(COCC3CCCC3)C2)nc1 | -8.85 |
| Cc1oncc1C(=O)N1C[C@H](OCc2ccccn2)[C@H]2OCCC[C@H]21 | -0.385 |
| Cc1nc(CN2CCOCC3(CCCN(c4cnccn4)C3)C2)cs1 (centres undefined) | -1.81 |
| Cc1cccc(N2CCC3(CCN(Cc4ccccn4)CC3)CC2)n1 | 4.17 |
| COc1ccc(CN2C[C@H]3CC[C@@H](C2)N(S(C)(=O)=O)C3)cc1 | -5.75 |
| Cc1ncsc1CN1C[C@@H]2CC[C@H]1CN(Cc1ccccc1)C2 | -14.1 |
